Results taken from ChEMBL document CHEMBL1141285, “Antimicrobial compounds from the Australian desert plant Eremophila neglecta” (2007).
Values after ≈ are worked out from the molar mass of the structure shown. Active and inactive are the calls of the source. The rule behind the calls is not given here.

Legend:
Staphylococcus aureus [1] = assay: Antimicrobial activity against Staphylococcus aureus ATCC 29213 by broth microdilution method; type: functional
Procedure, shortened: (§1)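 Broth microdilution in cation-adjusted MH II broth with 2% DMSO in the 2-fold serial dilutions (final 1% v/v), done in duplicate. Bacteria grown on 5% sheep blood agar at 37 °C. Final inoculum 5 × 10^5 CFU/mL. Plates shaken 10 min, then incubated overnight at 37 °C. MIC is the lowest concentration with no growth in both duplicate wells.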

Streptococcus pyogenes = assay: Antimicrobial activity against Streptococcus pyogenes ATCC 10389 by broth microdilution method; type: functional
Procedure, shortened: as §1, with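 “brain heart infusion” for “cation-adjusted MH II”, “duplicate.” for “duplicate. Bacteria grown on 5% sheep blood agar at 37 °C.”, “°C with 5% CO2.” for “°C.”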

Pseudomonas aeruginosa = assay: Antimicrobial activity against Pseudomonas aeruginosa ATCC 27853 at 621.5 uM by broth microdilution method; type: functional, organism-based
Escherichia coli = assay: Antimicrobial activity against Escherichia coli ATCC 25922 at 621.5 uM by broth microdilution method; type: functional, organism-based
Salmonella typhimurium = assay: Antimicrobial activity against Salmonella Typhimurium ATCC 13311 at 621.5 uM by broth microdilution method; type: functional, organism-based; details: Salmonella enterica subsp. enterica serovar Typhimurium
Staphylococcus aureus [2] = assay: Antimicrobial activity against Staphylococcus aureus ATCC 25923 by broth microdilution method; type: functional; procedure, shortened: as §1
Streptococcus pneumoniae = assay: Antimicrobial activity against Streptococcus pneumoniae ATCC 49619 by broth microdilution method; type: functional
Procedure, shortened: as §1, with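 “brain heart infusion” for “cation-adjusted MH II”, “duplicate.” for “duplicate. Bacteria grown on 5% sheep blood agar at 37 °C.”, “°C with 5% CO2.” for “°C.”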

Staphylococcus aureus [3] = assay: Antimicrobial activity against Staphylococcus aureus ATCC 29213 by broth microdilution method
Staphylococcus aureus [4] = assay: Antimicrobial activity against Staphylococcus aureus ATCC 29213 at 621.5 uM by broth microdilution method; type: functional, organism-based

## CC(C)=CCC[C@H](C)[C@@H]1CC[C@@H](C)c2c(O)cc(C(=O)O)cc21
Staphylococcus aureus [1]
  MBC: 49.3 µM (≈ 15.6 µg/mL)
  MIC: 49.3 µM (≈ 15.6 µg/mL)
Streptococcus pyogenes
  MBC: 99 µM (≈ 31.3 µg/mL)
  MIC: 24.7 µM (≈ 7.82 µg/mL)
Pseudomonas aeruginosa
  Activity: inactive
Escherichia coli
  Activity: inactive
Salmonella typhimurium
  Activity: inactive
Staphylococcus aureus [2]
  MBC: 99 µM (≈ 31.3 µg/mL)
  MIC: 49.3 µM (≈ 15.6 µg/mL)
Streptococcus pneumoniae
  MBC: 49.3 µM (≈ 15.6 µg/mL)
  MIC: 24.7 µM (≈ 7.82 µg/mL)

## GENTAMICIN
Staphylococcus aureus [1]
  MIC: 1 µM

## CN[C@H](CC(C)C)C(=O)N[C@H]1C(=O)N[C@@H](CC(N)=O)C(=O)N[C@H]2C(=O)N[C@H]3C(=O)N[C@H](C(=O)N[C@H](C(=O)O)c4cc(O)cc(O)c4-c4cc3ccc4O)[C@H](O)c3ccc(c(Cl)c3)Oc3cc2cc(c3O[C@@H]2O[C@H](CO)[C@@H](O)[C@H](O)[C@H]2O[C@H]2C[C@](C)(N)[C@H](O)[C@H](C)O2)Oc2ccc(cc2Cl)[C@H]1O [VANCOMYCIN]
Staphylococcus aureus [3]
  MIC: 0.7 µM (≈ 1.01 µg/mL)

## CC(C)=CCC[C@H](C)[C@@H]1CC[C@@H](C)c2c(O)cc(CO)cc21
Staphylococcus aureus [1]
  MBC: 25.8 µM (≈ 7.8 µg/mL)
  MIC: 25.8 µM (≈ 7.8 µg/mL)
Streptococcus pyogenes
  MBC: 12.9 µM (≈ 3.9 µg/mL)
  MIC: 12.9 µM (≈ 3.9 µg/mL)
Pseudomonas aeruginosa
  Activity: inactive
Escherichia coli
  Activity: inactive
Salmonella typhimurium
  Activity: inactive
Staphylococcus aureus [2]
  MBC: 25.8 µM (≈ 7.8 µg/mL)
  MIC: 25.8 µM (≈ 7.8 µg/mL)
Streptococcus pneumoniae
  MBC: 12.9 µM (≈ 3.9 µg/mL)
  MIC: 12.9 µM (≈ 3.9 µg/mL)

## CC(=O)OCc1cc(O)c2c(c1)[C@H]([C@@H](C)CCC=C(C)C)C[C@H](OC(C)=O)[C@H]2C
Staphylococcus aureus [4]
  Activity: inactive

## CC(C)=CCCC1=COC2=C(C)C(=O)C(=O)c3c(C)ccc1c32
Staphylococcus aureus [1]
  MBC: 203 µM (≈ 62.6 µg/mL)
  MIC: 25.3 µM (≈ 7.8 µg/mL)
Streptococcus pyogenes
  MBC: 203 µM (≈ 62.6 µg/mL)
  MIC: 102 µM (≈ 31.3 µg/mL)
Pseudomonas aeruginosa
  Activity: inactive
Escherichia coli
  Activity: inactive
Salmonella typhimurium
  Activity: inactive
Staphylococcus aureus [2]
  MBC: 50.6 µM (≈ 15.6 µg/mL)
  MIC: 25.3 µM (≈ 7.8 µg/mL)
Streptococcus pneumoniae
  MBC: 12.7 µM (≈ 3.92 µg/mL)
  MIC: 6.5 µM (≈ 2 µg/mL)
